In publication PMC3438513 (Cancer research, 2012):
Several values for one entry are separate records, joined by “and”; a condition that tells them apart may be missing. Identical values can stand only once. Like-named read-outs stand apart in the source and are kept apart here.

Columns and labels:
[1] = target: human CD1d (Homo sapiens, UniProt P15813); assay type: binding
Summary of the method: (§1)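 Plates coated with goat anti-mouse IgG Fc-gamma antibody, then washed three times with PBS/Tween. Added human or mouse CD1d-Ig dimer (5 μg/mL) mixed with competitor lipid and 18:1 biotinyl-PE (2 μg/mL) in PBS. Bound biotinyl-PE detected with HRP-avidin. Biotinyl-PE Kd obtained by titration without competitor, fitted to Y = (Bmax*X)/(Kd + X). Competitor constants derived by curve fitting.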

[2] = target: T1, mouse CD1d (Mus musculus, UniProt P11609); assay type: binding; conditions: competitor of Biotinyl PE (2 μg/mL), CD1d dimer
T1 sequence (P11609 22-305 limits assumed): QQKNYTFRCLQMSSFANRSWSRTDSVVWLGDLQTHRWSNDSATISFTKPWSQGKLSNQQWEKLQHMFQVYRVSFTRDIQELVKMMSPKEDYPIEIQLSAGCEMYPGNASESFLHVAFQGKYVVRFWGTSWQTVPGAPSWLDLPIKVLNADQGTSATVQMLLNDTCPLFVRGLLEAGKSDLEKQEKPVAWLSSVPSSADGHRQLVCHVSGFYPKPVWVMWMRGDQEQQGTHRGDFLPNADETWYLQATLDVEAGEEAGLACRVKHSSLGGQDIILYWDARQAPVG
T1 sequence (P01887 21-119 partner): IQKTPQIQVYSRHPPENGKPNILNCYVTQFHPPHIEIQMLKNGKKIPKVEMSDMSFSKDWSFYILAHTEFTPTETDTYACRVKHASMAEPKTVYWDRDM
Summary of the method: as §1

[3] = tested on: α-GalCer-induced NKT cell activation; assay: In vivo α-GalCer-induced serum cytokine production; parameters: species or system C57BL/6 mice; conditions: 1 μg α-GalCer intravenously
Summary of the method: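 C57BL/6 mice, 6–8 weeks old, kept pathogen-free. Given α-GalCer 1 μg intravenously, with or without the test ganglioside at several concentrations. Serum taken at 2, 6, 12, 24, 48 and 72 h. IFN-γ measured by sandwich ELISA on two dilutions of pooled sera, reported as mean ± SD.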

[4] = tested on: NKT cells; assay: Staining of NKT cells with lipid-loaded CD1d-Ig dimers; assay type: cell-based; conditions: human and mouse CD1d-Ig dimers loaded overnight
Summary of the method: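 Human or mouse CD1d-mouse IgG dimer (1 μg) loaded overnight at 37°C with 1.4 μg lipid or ascites in 50 μL PBS. Used to stain 2 × 10^5 NKT cells on ice for 30 min. Cells washed twice in PBS/5% FBS, then stained with PE rat anti-mouse IgG1 (A85-1) on ice for 30 min; anti-human CD3ε-APC added for human cells. Analysed by flow cytometry.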

[5] = tested on: CD1d-mediated activation of NKT cells (hybridomas DN32.D3, N38-3C3, N37-1A12); assay type: cell-based, mouse; conditions: 4 h
Summary of the method: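 APCs were L cells stably transfected with WT cd1d1 cDNA. Treated with test ganglioside at increasing concentrations for 4 h at 37°C, washed extensively with PBS, then cocultured with hybridomas DN32.D3, N37-1A12 and N38-3C3 for 20–24 h at 37°C. IL-2 measured by sandwich ELISA. Triplicates, mean ± SEM; experiment repeated three times.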

[6] = tested on: canonical NKT cell; conditions: high concentrations; ref [9], [24]; cited from earlier work

Compound: CCCCCCCC/C=C\CCCCCCCC(=O)OC[C@H](COP(=O)(O)OCCNC(=O)CCCCCN)OC(=O)CCCCCCC/C=C\CCCCCCCC [18:1 PE lipid, 1,2-Dioleoyl-sn-Glycero-3-Phosphoethanolamine-N-(hexanoylamine)]
- IC50 ([1]; read-out: IC50 in hCD1d, competitor of Biotinyl PE (2 μg/mL), CD1d dimer): 882 ± 125 nM
- IC50 ([2]; read-out: IC50 in mCD1d): 843 ± 181 nM

Compound: CCCCCCCCCCCCCCCCCCCCCCCCCC(=O)N[C@@H](CO[C@H]1O[C@H](CO)[C@H](O)[C@H](O)[C@H]1O)[C@H](O)[C@H](O)CCCCCCCCCCCCCC [α-GalCer, α-galactosylceramide]
- time at which serum IFN-γ production was detectable [3]: 2 h
- time of peak serum IFN-γ production [3]: 24 h
- time of return of serum IFN-γ to baseline [3]: ≤ 48 h
- binding of lipid-loaded CD1d-Ig dimers to NKT cells [4]: bound to NKT cells
- IC50 [1]: 84 ± 10 nM
- IC50 ([2]; IC50 in mCD1d): 95 nM and 95.1 nM

Compound: GT1b
- inhibition of CD1d-mediated activation of NKT cells ([5]; increasing doses of purified ganglioside, IL-2 (Fig 3A-C)): Only GD3 inhibited

Compound: gangliotriaosylceramide [Gg3Cer]
- inhibition of canonical NKT cell activation [6]: inhibit canonical NKT cell activation when used at high concentrations
- reduction in NKT cell activation ([5]; gangliosides 5μg/ml, IL-2 (Fig 3D)): only incubation with GD3 resulted in a significant reduction
